Assay results as given in ChEMBL document CHEMBL4145481, “Synthesis and biological evaluation of novel bavachinin analogs as anticancer agents” (Eur J Med Chem, 2018).
pEC50, pIC50: −log10 of the molar value.

Experiments:
A549 [1] = test: Cytotoxicity against human A549 cells assessed as growth inhibition at 50 uM after 48 hrs by SRB assay relative to control; type: functional; conditions: A549, 48 h, read-out: GI
Procedure, shortened: (§1)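 SRB growth-inhibition run in RPMI-1640/10% FBS at 37°C, 5% CO₂. Cell lines were seeded (PC-3 7000, MCF-7 8000, A549 7500, HCT-116 7000/well) and attached 24 h. The treatment series included 50 μM, with 48 h exposure. Cells were cold-TCA fixed and stained with 0.4% SRB. Dye was solubilized in 10 mM Tris pH 10.4 and read at 540 nm against untreated control.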

PC-3 [2] = test: Cytotoxicity against human PC3 cells assessed as growth inhibition at 50 uM after 48 hrs by SRB assay relative to control; type: functional; conditions: PC-3, 48 h, read-out: GI; procedure, shortened: as §1
HCT-116 [3] = test: Cytotoxicity against human HCT116 cells assessed as growth inhibition at 50 uM after 48 hrs by SRB assay relative to control; type: functional; conditions: HCT-116, 48 h, read-out: GI; procedure, shortened: as §1
MCF7 [4] = test: Cytotoxicity against human MCF7 cells assessed as growth inhibition at 50 uM after 48 hrs by SRB assay relative to control; type: functional; conditions: MCF7, 48 h, read-out: GI; procedure, shortened: as §1
A549 [5] = test: Cytotoxicity against human A549 cells assessed as growth inhibition after 48 hrs by SRB assay; type: functional, cell-based; conditions: A549, 48 h
Procedure, shortened: (§2)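 Cells were grown in RPMI-1640 with 10% FBS and penicillin/streptomycin at 37°C, 5% CO₂. Seeding was PC-3 7000, MCF-7 8000, A549 7500 and HCT-116 7000 cells/well, with 24 h attachment. Cells were exposed to 1, 5, 10, 30 and 50 μM for 48 h, with a 5-fluorouracil reference. Cells were TCA-fixed (1 h, 4°C) and stained with 0.4% SRB. Bound dye was dissolved in 10 mM Tris pH 10.4 and read at 540 nm. IC50 came from the concentration-response.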

PC-3 [6] = test: Cytotoxicity against human PC3 cells assessed as growth inhibition after 48 hrs by SRB assay; type: functional, cell-based; conditions: PC-3, 48 h; procedure, shortened: as §2
HCT-116 [7] = test: Cytotoxicity against human HCT116 cells assessed as growth inhibition after 48 hrs by SRB assay; type: functional, cell-based; conditions: HCT-116, 48 h; procedure, shortened: as §2
MCF7 [8] = test: Cytotoxicity against human MCF7 cells assessed as growth inhibition after 48 hrs by SRB assay; type: functional, cell-based; conditions: MCF7, 48 h; procedure, shortened: as §2
[9] = biological target: T1, Peroxisome proliferator-activated receptor gamma (Mus musculus, UniProt P37238); test: Agonist activity at mouse PPARgamma expressed in 293T cells by dual luciferase reporter gene assay; type: cell-based
T1 sequence (P37238 whole entry): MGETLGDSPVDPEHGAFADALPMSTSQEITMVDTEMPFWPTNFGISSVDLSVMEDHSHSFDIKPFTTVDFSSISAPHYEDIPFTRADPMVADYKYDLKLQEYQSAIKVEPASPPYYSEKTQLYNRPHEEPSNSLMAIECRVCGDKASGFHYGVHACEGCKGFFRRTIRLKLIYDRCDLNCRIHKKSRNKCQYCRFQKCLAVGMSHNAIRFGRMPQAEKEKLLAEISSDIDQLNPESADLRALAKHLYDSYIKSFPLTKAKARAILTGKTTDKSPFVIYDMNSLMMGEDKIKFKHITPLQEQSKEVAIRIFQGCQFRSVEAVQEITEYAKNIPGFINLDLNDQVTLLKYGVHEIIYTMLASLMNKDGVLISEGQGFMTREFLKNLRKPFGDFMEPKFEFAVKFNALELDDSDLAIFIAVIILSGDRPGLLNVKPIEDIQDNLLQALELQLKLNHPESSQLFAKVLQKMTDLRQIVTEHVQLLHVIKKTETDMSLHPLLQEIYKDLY

SMILES | inhibition of growth at 50 µM (A549 [1]) [%] | inhibition of growth at 50 µM (PC-3 [2]) [%] | inhibition of growth at 50 µM (HCT-116 [3]) [%] | inhibition of growth at 50 µM (MCF7 [4]) [%] | pIC50 (A549 [5]) | pIC50 (PC-3 [6]) | pIC50 (HCT-116 [7]) | pIC50 (MCF7 [8]) | pEC50 [9]
COc1ccc([C@@H]2C/C(=N/OCc3cn(-c4ccc(C#N)cc4)nn3)c3cc(CC=C(C)C)c(OC)cc3O2)cc1 | 42 | 50 | 50 | 40 |  |  |  |  | 
COc1cc(O)c(C(=O)/C=C/c2ccc(O)cc2)cc1CC=C(C)C | 68 | 44 | 63 | 73 |  |  |  |  | 
COc1cc2c(cc1CC1OC1(C)C)C(=O)C[C@@H](c1ccc(O)cc1)O2 (stereo not given in full) | 79 | 92 | 97 | 98 | 4.53 | 4.56 | 4.54 | 4.51 | 
COc1ccc([C@@H]2C/C(=N/OCc3cn(-c4ccccc4CO)nn3)c3cc(CC=C(C)C)c(OC)cc3O2)cc1 | 100 | 100 | 100 | 100 | 4.51 | 4.58 | 4.52 | 4.63 | 
COc1ccc([C@@H]2C/C(=N/OCc3cn(-c4ccc(C(=O)c5ccccc5)cc4)nn3)c3cc(CC=C(C)C)c(OC)cc3O2)cc1 | 34 | 40 | 52 | 41 |  |  |  |  | 
COc1cc2c(cc1CC=C(C)C)/C(=N/O)C[C@@H](c1ccc(O)cc1)O2 | 80 | 81 | 99 | 93 | 4.94 | 4.50 | 4.53 | 4.63 | 
COc1cc2c(cc1CC=C(C)C)C(=O)C[C@@H](c1ccc(Oc3ccc(Br)cc3)cc1)O2 | 72 | 55 | 76 | 68 |  |  |  |  | 
COc1cc2c(cc1CC=C(C)C)/C(=N/NC(N)=O)C[C@@H](c1ccc(O)cc1)O2 | 77 | 67 | 87 | 93 | 4.60 | 4.56 | 4.61 | 4.71 | 
C#CCOc1ccc([C@@H]2CC(=O)c3cc(CC=C(C)C)c(OC)cc3O2)cc1 | 53 | 52 | 75 | 68 |  |  |  |  | 
COc1cc2c(cc1CC=C(C)C)C(=O)C[C@@H](c1ccc(Oc3cccc([N+](=O)[O-])c3)cc1)O2 | 37 | 21 | 46 | 53 |  |  |  |  | 
COc1ccc([C@@H]2C/C(=N/OCc3cn(-c4ccc(NC(C)=O)cc4)nn3)c3cc(CC=C(C)C)c(OC)cc3O2)cc1 | 19 | 2 | 6 | 0 |  |  |  |  | 
COc1ccc([C@@H]2CC(=O)c3cc(CC=C(C)C)c(OC)cc3O2)cc1 | 45 | 58 | 68 | 65 |  |  |  |  | 
COc1cc2c(cc1CC=C(C)C)[C@H](O)C[C@@H](c1ccc(O)cc1)O2 | 48 | 13 | 37 | 49 |  |  |  |  | 
COc1cc2c(cc1CC=C(C)C)C(=O)C[C@@H](c1ccc(OC(=O)c3ccc([N+](=O)[O-])cc3)cc1)O2 |  |  |  |  |  |  |  |  | 6.37
CCCCOc1ccc([C@@H]2CC(=O)c3cc(CC=C(C)C)c(OC)cc3O2)cc1 | 37 | 48 | 60 | 57 |  |  |  |  | 
COc1cc2c(cc1CC=C(C)C)C(=O)C[C@@H](c1ccc(Oc3ccccc3)cc1)O2 | 46 | 53 | 76 | 69 |  |  |  |  | 
COc1ccc([C@@H]2C/C(=N/OCc3cn(-c4cccc(CO)c4)nn3)c3cc(CC=C(C)C)c(OC)cc3O2)cc1 | 43 | 34 | 27 | 42 |  |  |  |  | 
CCOc1ccc([C@@H]2CC(=O)c3cc(CC=C(C)C)c(OC)cc3O2)cc1 | 37 | 60 | 65 | 57 |  |  |  |  | 
COc1ccc([C@@H]2C/C(=N/O)c3cc(CC=C(C)C)c(OC)cc3O2)cc1 | 66 | 45 | 47 | 63 |  |  |  |  | 
COc1cc2c(cc1CC=C(C)C)C(=O)C[C@@H](c1ccc(OC(C)=O)cc1)O2 |  |  |  |  |  |  |  |  | 6.11
COc1ccc([C@@H]2C/C(=N/OCc3cn(-c4cc(OC)c(OC)c(OC)c4)nn3)c3cc(CC=C(C)C)c(OC)cc3O2)cc1 | 28 | 36 | 29 | 45 |  |  |  |  | 
CCCOc1ccc([C@@H]2CC(=O)c3cc(CC=C(C)C)c(OC)cc3O2)cc1 | 43 | 54 | 63 | 60 |  |  |  |  | 
COc1cc2c(cc1CCC(C)C)C(=O)C[C@@H](c1ccc(O)cc1)O2 | 75 | 78 | 77 | 81 | 4.52 | 4.44 | 4.46 | 4.46 | 
COc1ccc([C@@H]2C/C(=N/OCc3cn(-c4ccc(NC(=O)c5ccccc5)cc4)nn3)c3cc(CC=C(C)C)c(OC)cc3O2)cc1 | 31 | 22 | 8 | 4 |  |  |  |  | 
C#CCO/N=C1/C[C@@H](c2ccc(OC)cc2)Oc2cc(OC)c(CC=C(C)C)cc21 | 64 | 41 | 65 | 61 |  |  |  |  | 
COc1cc2c(cc1CC=C(C)C)C(=O)C[C@@H](c1ccc(Oc3ccc(F)cc3)cc1)O2 | 27 | 19 | 29 | 37 |  |  |  |  | 
COc1ccc([C@@H]2C/C(=N/OCc3cn(-c4ccc(O)cc4)nn3)c3cc(CC=C(C)C)c(OC)cc3O2)cc1 | 52 | 64 | 65 | 63 |  |  |  |  | 
COc1ccc([C@@H]2C/C(=N/OCc3cn(-c4cccnc4Cl)nn3)c3cc(CC=C(C)C)c(OC)cc3O2)cc1 | 58 | 44 | 47 | 35 |  |  |  |  | 
COc1ccc([C@@H]2C/C(=N/OCc3cn(-c4ccc(Cl)cc4C)nn3)c3cc(CC=C(C)C)c(OC)cc3O2)cc1 | 35 | 49 | 20 | 37 |  |  |  |  | 
